In ChEMBL document CHEMBL1137664, “Conflicting requirements of Plasmodium falciparum dihydrofolate reductase mutations conferring resistance to pyrimethamine-WR99210 combination” (Antimicrob Agents Chemother, 2007):

Legend:
[1] = Inhibition of pyrimethamine-resistant form-1 Plasmodium falciparum N51I, C59R, S108N, I164L, D187A mutant expressed in Escherichia coli BL21(DE3) by Michaelis-Menten based competitive inhibition assay
[2] = Inhibition of pyrimethamine-resistant form-3 Plasmodium falciparum N51I, C59R, S108N, I164L, I150V, N182I, N201D mutant expressed in Escherichia coli BL21(DE3)
Method in brief: (§1)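 The recombinant enzyme was expressed in E. coli BL21(DE3) and purified by methotrexate-Sepharose affinity chromatography. Each reaction was started by adding 0.008 to 0.01 U of enzyme in the presence of varying inhibitor amounts. DHFR activity was read on a microplate spectrophotometer, and IC50 was taken from the inhibition data.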

[3] = Inhibition of WR99210-resistant form-1 Plasmodium falciparum I51N, C59R, N108S, I164L mutant expressed in Escherichia coli BL21(DE3); method in brief: as §1
[4] = Inhibition of WR99210-resistant form-2 Plasmodium falciparum N51I, C59R, N108S, I164L mutant expressed in Escherichia coli BL21(DE3) by Michaelis-Menten based competitive inhibition assay
[5] = Inhibition of WR99210-resistant form-2 Plasmodium falciparum N51I, C59R, N108S, I164L mutant expressed in Escherichia coli BL21(DE3); method in brief: as §1
[6] = Inhibition of pyrimethamine-resistant form-1 Plasmodium falciparum N51I, C59R, S108N, I164L, D187A mutant expressed in Escherichia coli BL21(DE3); method in brief: as §1
[7] = Inhibition of Plasmodium falciparum DHFR-TS QM template N51I, C59R, S108N, I164L mutant expressed in Escherichia coli BL21(DE3) by Michaelis-Menten based competitive inhibition assay
[8] = Inhibition of WR99210-resistant form-3 Plasmodium falciparum N51I, C59R, N108T, I164L mutant expressed in Escherichia coli BL21(DE3); method in brief: as §1
[9] = Inhibition of Plasmodium falciparum DHFR QM template N51I, C59R, S108N, I164L mutant expressed in Escherichia coli BL21(DE3); method in brief: as §1
[10] = biological target: T1, Bifunctional dihydrofolate reductase-thymidylate synthase (Plasmodium falciparum (isolate 3D7), UniProt Q8I1R6, C59R/I164L/K96N/N51I/S108N); experiment: Inhibition of pyrimethamine-resistant form-2 Plasmodium falciparum N51I, C59R, S108N, I164L, K96N mutant expressed in Escherichia coli BL21(DE3)
[11] = Inhibition of WR99210-resistant form-3 Plasmodium falciparum N51I, C59R, N108T, I164L mutant expressed in Escherichia coli BL21(DE3) by Michaelis-Menten based competitive inhibition assay
[12] = biological target: T1, Bifunctional dihydrofolate reductase-thymidylate synthase; experiment: Inhibition of pyrimethamine-resistant form-2 Plasmodium falciparum N51I, C59R, S108N, I164L, K96N mutant expressed in Escherichia coli BL21(DE3) by Michaelis-Menten based competitive inhibition assay
[13] = Inhibition of pyrimethamine-resistant form-3 Plasmodium falciparum N51I, C59R, S108N, I164L, I150V, N182I, N201D mutant expressed in Escherichia coli BL21(DE3) by Michaelis-Menten based competitive inhibition assay
[14] = Inhibition of WR99210-resistant form-1 Plasmodium falciparum I51N, C59R, N108S, I164L mutant expressed in Escherichia coli BL21(DE3) by Michaelis-Menten based competitive inhibition assay
[15] = Inhibition of Plasmodium falciparum DHFR-TS QM template N51I, C59R, S108N, I164L mutant expressed in Escherichia coli BL21(DE3); method in brief: as §1
[16] = Inhibition of Plasmodium falciparum DHFR QM template N51I, C59R, S108N, I164L mutant expressed in Escherichia coli BL21(DE3) by Michaelis-Menten based competitive inhibition assay
[17] = Inhibition of WR99210-resistant form-A Plasmodium falciparum DHFR-TS I51N, C59R, N108S, L164I, D54N mutant expressed in Escherichia coli BL21(DE3); method in brief: as §1

T1 sequence (Q8I1R6 whole entry N51I/C59R/K96N/S108N/I164L): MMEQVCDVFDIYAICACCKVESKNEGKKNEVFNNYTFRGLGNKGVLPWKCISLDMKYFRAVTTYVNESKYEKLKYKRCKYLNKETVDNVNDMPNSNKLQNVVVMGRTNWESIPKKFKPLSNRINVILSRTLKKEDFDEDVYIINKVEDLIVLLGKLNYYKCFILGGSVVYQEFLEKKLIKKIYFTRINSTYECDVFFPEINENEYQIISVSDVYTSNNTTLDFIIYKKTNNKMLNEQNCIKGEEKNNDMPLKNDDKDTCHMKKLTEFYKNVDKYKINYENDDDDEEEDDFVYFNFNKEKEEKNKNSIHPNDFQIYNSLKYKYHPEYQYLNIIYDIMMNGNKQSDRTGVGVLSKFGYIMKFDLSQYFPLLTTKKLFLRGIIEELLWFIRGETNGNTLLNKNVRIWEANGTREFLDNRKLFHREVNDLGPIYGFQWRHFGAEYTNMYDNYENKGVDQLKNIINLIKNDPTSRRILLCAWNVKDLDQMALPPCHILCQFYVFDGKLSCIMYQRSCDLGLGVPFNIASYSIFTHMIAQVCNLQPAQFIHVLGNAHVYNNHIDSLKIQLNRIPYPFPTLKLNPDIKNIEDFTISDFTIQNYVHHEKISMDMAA

| SMILES | Ki [1] | IC50 [2] | IC50 [3] | Ki [4] | IC50 [5] | IC50 [6] | Ki [7] | IC50 [8] | IC50 [9] | IC50 [10] | Ki [11] | Ki [12] | Ki [13] | Ki [14] | IC50 [15] | Ki [16] | IC50 [17] |
| --- | --- | --- | --- | --- | --- | --- | --- | --- | --- | --- | --- | --- | --- | --- | --- | --- | --- |
| CC1(C)N=C(N)N=C(N)N1OCCCOc1cc(Cl)c(Cl)cc1Cl | 514 nM | 920 nM | 200 nM | 17.6 nM | 60 nM | 50 nM | 209 nM | 680 nM | 50 nM | 90 nM | 72.4 nM | 292 nM | 147 nM | 8.09 nM | 160 nM | 859 nM | 40000 nM |
| CCc1nc(N)nc(N)c1-c1ccc(Cl)cc1 [PYRIMETHAMINE] | 1.24 nM | 3470 nM | 90 nM | 7.26 nM | 10 nM | 870 nM | 2.1 nM | 1820 nM | 420 nM |  | 15.5 nM |  | 1.07 nM | 3.57 nM | 170 nM | 1.9 nM | 7200 nM |
